Test results as given in ChEMBL document CHEMBL4270554, “Discovery of the cancer cell selective dual acting anti-cancer agent (Z)-2-(1H-indol-3-yl)-3-(isoquinolin-5-yl)acrylonitrile (A131)” (Eur J Med Chem, 2018).
The source made the active and inactive calls. The rule behind the calls is not given here.

How the values were obtained:
hTERT-BJ [1] = assay: Cell cycle arrest in human hTERT-BJ cells transformed with hTert, small t, shRNAs against p53 and pRb and H-RasV12-ER assessed as accumulation at sub-G1 phase at 5 uM after 48 hrs; type: functional, cell-based
Procedure, shortened: (§1)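 Isogenic normal and fully transformed BJ fibroblasts (hTert, small t, shRNAs to p53 and pRb, H-RasV12-ER) exposed to 5 μM for 48 h. Percentage of cells in sub-G1 phase determined as a cell death measure.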

hTERT-BJ [2] = assay: Induction of autophagy in human hTERT-BJ cells transformed with hTert, small t, shRNAs against p53 and pRb and H-RasV12-ER assessed as increase in LC3-2 to LC3-1 ratio at 5 uM after 24 hrs by immunoblot analysis relative to control; type: functional
Procedure, shortened: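 Fully transformed BJ fibroblasts (hTert, small t, shRNAs to p53 and pRb, H-RasV12-ER) grown at 37 °C, 5% CO2 in 10% FBS medium; treated 24 h at 5 μM. Triton lysis, 14% SDS-PAGE, LC3 immunoblot; LC3-II/LC3-I band ratio relative to DMSO-treated control, under 2-fold induction deemed insignificant.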

hTERT-BJ [3] = assay: Inhibition of mitotic progression in human hTERT-BJ cells transformed with hTert, small t, shRNAs against p53 and pRb and H-RasV12-ER assessed as increase in phosphorylated histone H3 (Ser10) level at 5 uM after 24 hrs by immunoblot analysis relative to control; type: functional
Procedure, shortened: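 Fully transformed BJ fibroblasts (hTert, small t, shRNAs to p53 and pRb, H-RasV12-ER) treated 24 h at 5 μM. Immunoblot protocol as for HeLa. pH3 (Ser10) band intensity expressed as fold of DMSO control; under 2-fold counted as insignificant.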

BJ = assay: Cell cycle arrest in human BJ cells assessed as accumulation at sub-G1 phase at 5 uM after 48 hrs; type: cell-based; procedure, shortened: as §1

SMILES	Activity (hTERT-BJ [1])	fold change (FC) (hTERT-BJ [2])	fold change (FC) (hTERT-BJ [3])	Activity (BJ)
C(=C\c1c[nH]c2ccccc12)/c1cccc2cnccc12	inactive	5.4	1.3	Non-Toxic
N#C/C(=C\c1cccc2cnccc12)c1c[nH]c2c(CN3CCCC3)cccc12		3.7	0.8	
N#C/C(=C\c1cccnc1)c1c[nH]c2ccccc12		1.1	1.2	
O=C(Nc1cccc2cnccc12)c1c[nH]c2ccccc12		0.4	1.4	
COc1ccc2c(/C(C#N)=C/c3cccc4cnccc34)c[nH]c2c1		2.6	4.3	
N#C/C(=C\c1cccc2cccnc12)c1c[nH]c2ccccc12		0.6	1.3	
N#C/C(=C\c1cccc2cnccc12)c1n[nH]c2ccccc12		2	1.4	
N#C/C(=C\c1cccc2cnccc12)c1c[nH]c2ncccc12		1.4	1.8	
N#C/C(=C\c1cccc2cnccc12)c1c[nH]c2ccc(Cl)cc12		2	1.4	
Cn1cc(/C(C#N)=C/c2cccc3cnccc23)c2ccccc21		1.6	1.1	
N#C/C(=C\c1cccc2cnccc12)c1c[nH]c2cc(Br)ccc12		0.7	1.6	
N#C/C(=C\c1cccc2cnccc12)c1c[nH]c2ccc(OCCC3OCCO3)cc12		0.7	1	
NC(=O)/C(=C\c1cccc2cnccc12)c1c[nH]c2ccccc12		0.6	1.3	
N#C/C(=C\c1cccc2cnccc12)c1c[nH]c2cc(CN3CCCC3)ccc12		5.7	1.1	
COCCOc1ccc2[nH]cc(/C(C#N)=C/c3cccc4cnccc34)c2c1	inactive	3.2	1.6	Non-Toxic
N#C/C(=C\c1ccnc2ccccc12)c1c[nH]c2ccccc12		0.4	1.4	
N#C/C(=C\c1cccc2cnccc12)c1c[nH]c2ccc(F)cc12		0.5	0.9	
N#C/C(=C\c1cccc2cnccc12)c1c[nH]c2ccc([N+](=O)[O-])cc12		0.6	0.9	
N#C/C(=C\c1cccc2ncccc12)c1c[nH]c2ccccc12	Active	0.7	10.5	Toxic
CC(=O)Nc1ccc2[nH]cc(/C(C#N)=C/c3cccc4cnccc34)c2c1		0.5	1.2	
N#C/C(=C\c1cccc2cnccc12)c1c[nH]c2ccc(CN3CCCC3)cc12		3.3	1	
N#C/C(=C\c1cncc2ccccc12)c1c[nH]c2ccccc12	inactive	0.7	1.3	Non-Toxic
N#C/C(=C\c1cccc2cnccc12)c1c[nH]c2c(Br)cccc12		2.2	1.4	
N#CC(Cc1cccc2cnccc12)c1c[nH]c2ccccc12 (stereo unspecified)		0.3	1.2	
N#C/C(=C\c1cccc2ccncc12)c1c[nH]c2ccccc12		0.7	1.5	
N#C/C(=C\c1cncc2cnccc12)c1c[nH]c2ccccc12		1	1.4	
N#C/C(=C\c1cccc2cnccc12)c1c[nH]c2cccc(Br)c12		0.5	1.1	
Cc1[nH]c2ccccc2c1/C(C#N)=C/c1cccc2cnccc12		0.7	1.1	
COc1cccc2c(/C(C#N)=C/c3cccc4cnccc34)c[nH]c12		2.7	3.9	
